Values after ≈ are worked out from the molar mass of the structure shown.
Columns and labels:
MCF7 = experiment: Cytotoxicity against human MCF7 cells assessed as cell growth after 2 days by sulforhodamine B assay; type: functional; conditions: MCF7, 48 h
Summary of the method: (§1)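 NCI cell lines were run by the Monks method: cells were plated with compounds from DMSO stocks and incubated 2 days at 37 °C in 5% CO2, in duplicate. Cells were fixed with cold TCA, stained with 0.4% SRB, and the bound dye was solubilized in 10 mM tris-base and read at 515 nm. The zero-day control was subtracted, and GI50 was taken from the curves.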

Aspergillus flavus = experiment: Antifungal activity against Aspergillus flavus ATCC 9170; type: functional
Summary of the method: (§2)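 Broth microdilution per CLSI M38-A2 in RPMI-1640 with MOPS at pH 7.0. Inoculum 1-5 × 10^3 CFU/mL, with twofold compound dilutions spanning 250-0.24 µg/ml (final DMSO <1%). Plates incubated at 35 °C, moist and dark, and read when the control fungus had grown. MIC is total growth inhibition. MFC comes from subculturing clear wells in duplicate onto SDA.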

Saccharomyces cerevisiae = experiment: Antifungal activity against Saccharomyces cerevisiae ATCC 9763; type: functional
Summary of the method: (§3)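 CLSI M27-A3 broth microdilution in RPMI-1640 buffered to pH 7.0 with MOPS. Inoculum 1-5 × 10^3 CFU/mL. Compound twofold dilutions from 250 to 0.24 µg/ml, final DMSO <1%. Incubated at 35 °C in a moist, dark chamber and read at 48 h. MIC is the lowest concentration giving total growth inhibition. For MFC, 5 µL from clear wells was plated in duplicate on SDA; MFC is the lowest concentration with no growth.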

Candida albicans = experiment: Antifungal activity against Candida albicans ATCC 10213; type: functional; summary of the method: as §3
Aspergillus niger = experiment: Antifungal activity against Aspergillus niger ATCC 9029; type: functional; summary of the method: as §2
[1] = test system: Trichophyton mentagrophytes; experiment: Antifungal activity against Trichophyton mentagrophytes ATCC 9972; type: functional
Summary of the method: (§4)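 Dermatophytes tested by CLSI M38-A2 microdilution in MOPS-buffered RPMI-1640 at pH 7.0. Inoculum 1-5 × 10^3 CFU/mL; compounds 250 to 0.24 µg/ml in twofold steps, final DMSO <1%. Incubated at 28 °C in a moist, dark chamber and read according to control growth. MIC is the lowest concentration with complete inhibition. MFC is the lowest concentration with no growth after duplicate subculture on SDA.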

Trichophyton rubrum = experiment: Antifungal activity against Trichophyton rubrum C 113 2000; type: functional; summary of the method: as §4
NCI-H460 = experiment: Cytotoxicity against human H460 cells assessed as cell growth after 2 days by sulforhodamine B assay; type: functional; conditions: NCI-H460, 48 h; summary of the method: as §1
Aspergillus fumigatus = experiment: Antifungal activity against Aspergillus fumigatus ATCC 26934; type: functional; summary of the method: as §2
SF-268 = experiment: Cytotoxicity against human SF268 cells assessed as cell growth after 2 days by sulforhodamine B assay; type: functional; conditions: SF-268, 48 h; summary of the method: as §1
[2] = Cytotoxicity against human erythrocytes assessed as hemolysis by spectrometric analysis; type: cell-based, Erythrocyte
Summary of the method: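 Human heparinized red blood cells were washed in PBS at pH 7.0 and suspended at 4% in sterile 5% glucose. Compounds from DMSO stocks were diluted in 5% glucose to final concentrations of 250 to 0.24 µg/ml and incubated with the cells at 37 °C. Released hemoglobin was read at 540 nm. HC50 is the concentration giving 50% lysis relative to the drug-free value.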

Cryptococcus neoformans = experiment: Antifungal activity against Cryptococcus neoformans ATCC 32264; type: functional; summary of the method: as §3
Candida tropicalis = experiment: Antifungal activity against Candida tropicalis C 131 2000; type: functional; summary of the method: as §3
Nannizzia gypsea = experiment: Antifungal activity against Microsporum gypseum C 115 2000; type: functional; summary of the method: as §4

| SMILES | MIC (Aspergillus flavus) [µg/mL] | MIC (Saccharomyces cerevisiae) [µg/mL] | MIC (Candida albicans) [µg/mL] | MIC (Aspergillus niger) [µg/mL] | MIC [1] [µg/mL] | MIC (Trichophyton rubrum) [µg/mL] | MIC (Aspergillus fumigatus) [µg/mL] | MIC (Cryptococcus neoformans) [µg/mL] | GI50 (MCF7) [µg/mL] | MFC (Aspergillus flavus) [µg/mL] | MFC (Saccharomyces cerevisiae) [µg/mL] | MFC (Candida albicans) [µg/mL] | MFC (Aspergillus niger) [µg/mL] | MFC [1] [µg/mL] | MFC (Trichophyton rubrum) [µg/mL] | GI50 (NCI-H460) [µg/mL] | MFC (Aspergillus fumigatus) [µg/mL] | GI50 (SF-268) [µg/mL] | HC50 [2] [µg/mL] | MFC (Cryptococcus neoformans) [µg/mL] | other results |
| --- | --- | --- | --- | --- | --- | --- | --- | --- | --- | --- | --- | --- | --- | --- | --- | --- | --- | --- | --- | --- | --- |
| O=C1C(Cl)=C(Cl)C(=O)N1Cc1ccccc1 | 31.2 (≈ 122 µM) | 7.81 (≈ 30.5 µM) | 15.6 (≈ 61 µM) | 31.2 (≈ 122 µM) | 7.81 (≈ 30.5 µM) | 7.81 (≈ 30.5 µM) | 15.6 (≈ 61 µM) | 7.81 (≈ 30.5 µM) | > 10 | 31.2 (≈ 122 µM) | 15.6 (≈ 61 µM) | 31.2 (≈ 122 µM) | 62.5 (≈ 244 µM) | 15.6 (≈ 61 µM) | 15.6 (≈ 61 µM) | > 10 | 31.2 (≈ 122 µM) | > 10 | > 250 | 15.6 (≈ 61 µM) | MFC (Candida tropicalis): 31.2 µg/mL (≈ 122 µM); MIC (Candida tropicalis): 31.2 µg/mL (≈ 122 µM); MFC (Nannizzia gypsea): 31.2 µg/mL (≈ 122 µM); MIC (Nannizzia gypsea): 15.6 µg/mL (≈ 61 µM) |
| O=C1C(Cl)=C(Cl)C(=O)N1CCc1ccccc1 | 15.6 (≈ 57.9 µM) | 3.9 (≈ 14.4 µM) | 7.81 (≈ 28.9 µM) | 15.6 (≈ 57.9 µM) | 7.81 (≈ 28.9 µM) | 3.9 (≈ 14.4 µM) | 15.6 (≈ 57.9 µM) | 7.81 (≈ 28.9 µM) | > 10 | 15.6 (≈ 57.9 µM) | 7.81 (≈ 28.9 µM) | 15.6 (≈ 57.9 µM) | 31.2 (≈ 116 µM) | 15.6 (≈ 57.9 µM) | 7.81 (≈ 28.9 µM) | > 10 | 15.6 (≈ 57.9 µM) | > 10 | > 250 | 7.81 (≈ 28.9 µM) | MFC (Candida tropicalis): 31.2 µg/mL (≈ 116 µM); MIC (Candida tropicalis): 15.6 µg/mL (≈ 57.9 µM); MFC (Nannizzia gypsea): 31.2 µg/mL (≈ 116 µM); MIC (Nannizzia gypsea): 15.6 µg/mL (≈ 57.9 µM) |
| O=C1C(Cl)=C(Cl)C(=O)N1CCCc1ccccc1 | 15.6 (≈ 55 µM) | 3.9 (≈ 13.7 µM) | 7.81 (≈ 27.5 µM) | 15.6 (≈ 55 µM) | 3.9 (≈ 13.7 µM) | 3.9 (≈ 13.7 µM) | 15.6 (≈ 55 µM) | 3.9 (≈ 13.7 µM) | > 10 | 31.2 (≈ 110 µM) | 3.9 (≈ 13.7 µM) | 15.6 (≈ 55 µM) | 15.6 (≈ 55 µM) | 7.81 (≈ 27.5 µM) | 7.81 (≈ 27.5 µM) | > 10 | 31.2 (≈ 110 µM) | > 10 | > 250 | 3.9 (≈ 13.7 µM) | MFC (Candida tropicalis): 15.6 µg/mL (≈ 55 µM); MIC (Candida tropicalis): 7.81 µg/mL (≈ 27.5 µM); MFC (Nannizzia gypsea): 15.6 µg/mL (≈ 55 µM); MIC (Nannizzia gypsea): 15.6 µg/mL (≈ 55 µM) |
| CC1=CC(=O)N(CCc2ccccc2)C1=O | 62.5 (≈ 290 µM) | 31.2 (≈ 145 µM) | 62.5 (≈ 290 µM) | 62.5 (≈ 290 µM) | 31.2 (≈ 145 µM) | 7.81 (≈ 36.3 µM) | 31.2 (≈ 145 µM) | 31.2 (≈ 145 µM) | > 10 | 250 (≈ 1160 µM) | 62.5 (≈ 290 µM) | 125 (≈ 581 µM) | 250 (≈ 1160 µM) | 62.5 (≈ 290 µM) | 15.6 (≈ 72.6 µM) | > 10 | 31.2 (≈ 145 µM) | > 10 | > 250 | 62.5 (≈ 290 µM) | MFC (Candida tropicalis): 250 µg/mL (≈ 1160 µM); MIC (Candida tropicalis): 125 µg/mL (≈ 581 µM); MFC (Nannizzia gypsea): 7.81 µg/mL (≈ 36.3 µM); MIC (Nannizzia gypsea): 3.9 µg/mL (≈ 18.1 µM) |

Further compounds by falling MIC (Aspergillus flavus), results first:

| MIC (Aspergillus flavus) [µg/mL] | MIC (Saccharomyces cerevisiae) [µg/mL] | MIC (Candida albicans) [µg/mL] | MIC (Aspergillus niger) [µg/mL] | MIC [1] [µg/mL] | MIC (Trichophyton rubrum) [µg/mL] | MIC (Aspergillus fumigatus) [µg/mL] | MIC (Cryptococcus neoformans) [µg/mL] | SMILES | GI50 (MCF7) [µg/mL] | MFC (Aspergillus flavus) [µg/mL] | MFC (Saccharomyces cerevisiae) [µg/mL] | MFC (Candida albicans) [µg/mL] | MFC (Aspergillus niger) [µg/mL] | MFC [1] [µg/mL] | MFC (Trichophyton rubrum) [µg/mL] | GI50 (NCI-H460) [µg/mL] | MFC (Aspergillus fumigatus) [µg/mL] | GI50 (SF-268) [µg/mL] | HC50 [2] [µg/mL] | MFC (Cryptococcus neoformans) [µg/mL] | other results |
| --- | --- | --- | --- | --- | --- | --- | --- | --- | --- | --- | --- | --- | --- | --- | --- | --- | --- | --- | --- | --- | --- |
| 62.5 (≈ 311 µM) | 31.2 (≈ 155 µM) | 62.5 (≈ 311 µM) | 62.5 (≈ 311 µM) | 31.2 (≈ 155 µM) | 3.9 (≈ 19.4 µM) | 31.2 (≈ 155 µM) | 15.6 (≈ 77.7 µM) | CC1=CC(=O)N(Cc2ccccc2)C1=O | > 10 | 125 (≈ 621 µM) | 62.5 (≈ 311 µM) | 125 (≈ 621 µM) | 125 (≈ 621 µM) | 31.2 (≈ 155 µM) | 7.81 (≈ 38.8 µM) | > 10 | 62.5 (≈ 311 µM) | > 10 | > 250 | 31.2 (≈ 155 µM) | MFC (Candida tropicalis): 250 µg/mL (≈ 1240 µM); MIC (Candida tropicalis): 125 µg/mL (≈ 621 µM); MFC (Nannizzia gypsea): 7.81 µg/mL (≈ 38.8 µM); MIC (Nannizzia gypsea): 3.9 µg/mL (≈ 19.4 µM) |
| 15.6 (≈ 52.4 µM) | 3.9 (≈ 13.1 µM) | 7.81 (≈ 26.2 µM) | 15.6 (≈ 52.4 µM) | 3.9 (≈ 13.1 µM) | 3.9 (≈ 13.1 µM) | 31.2 (≈ 105 µM) | 3.9 (≈ 13.1 µM) | O=C1C(Cl)=C(Cl)C(=O)N1CCCCc1ccccc1 | > 10 | 31.2 (≈ 105 µM) | 7.81 (≈ 26.2 µM) | 15.6 (≈ 52.4 µM) | 15.6 (≈ 52.4 µM) | 7.81 (≈ 26.2 µM) | 7.81 (≈ 26.2 µM) | > 10 | 62.5 (≈ 210 µM) | > 10 | > 250 | 3.9 (≈ 13.1 µM) | MFC (Candida tropicalis): 15.6 µg/mL (≈ 52.4 µM); MIC (Candida tropicalis): 7.81 µg/mL (≈ 26.2 µM); MFC (Nannizzia gypsea): 31.2 µg/mL (≈ 105 µM); MIC (Nannizzia gypsea): 15.6 µg/mL (≈ 52.4 µM) |

Reference: ChEMBL document CHEMBL1772954, “Antifungal, cytotoxic and SAR studies of a series of N-alkyl, N-aryl and N-alkylphenyl-1,4-pyrrolediones and related compounds” (Bioorg Med Chem, 2011)
